Legend:
Format in all cases: cell-based
[1] = target: T1, Adenosine receptor A1 (Homo sapiens) (UniProt P30542); experiment: Displacement of [3H]DPCPX from human adenosine A1 receptor expressed in CHO cells at 0.1 uM by liquid scintillation counting
T1 sequence (whole entry): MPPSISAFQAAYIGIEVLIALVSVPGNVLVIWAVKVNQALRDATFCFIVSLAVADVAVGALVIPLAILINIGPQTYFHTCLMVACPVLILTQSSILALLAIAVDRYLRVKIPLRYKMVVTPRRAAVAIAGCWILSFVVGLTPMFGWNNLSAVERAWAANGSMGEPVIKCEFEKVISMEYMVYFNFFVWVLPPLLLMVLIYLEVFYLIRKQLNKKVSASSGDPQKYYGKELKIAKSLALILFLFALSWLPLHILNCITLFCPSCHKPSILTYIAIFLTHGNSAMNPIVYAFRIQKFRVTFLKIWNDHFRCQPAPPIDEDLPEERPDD
How it was run: (§1)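 Transfected CHO cell membranes (15 μg) were incubated with [3H]DPCPX at 25 °C for 60 min, with six test concentrations from 0.1 nM to 1 μM. Nonspecific binding was defined with 10 μM R-PIA. Filters were washed four times with ice-cold buffer before scintillation counting. Ki (Cheng–Prusoff) is mean ± SEM, n=3; % displacement at 0.1 μM is n=2.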

Adenosine receptor A3 = target: T2, Adenosine receptor A3 (Homo sapiens, UniProt P0DMS8); experiment: Displacement of [3H]NECA from human adenosine A3 receptor expressed in human HeLa cells by liquid scintillation counting; conditions: read-out: Ki
T2 sequence (P0DMS8 whole entry): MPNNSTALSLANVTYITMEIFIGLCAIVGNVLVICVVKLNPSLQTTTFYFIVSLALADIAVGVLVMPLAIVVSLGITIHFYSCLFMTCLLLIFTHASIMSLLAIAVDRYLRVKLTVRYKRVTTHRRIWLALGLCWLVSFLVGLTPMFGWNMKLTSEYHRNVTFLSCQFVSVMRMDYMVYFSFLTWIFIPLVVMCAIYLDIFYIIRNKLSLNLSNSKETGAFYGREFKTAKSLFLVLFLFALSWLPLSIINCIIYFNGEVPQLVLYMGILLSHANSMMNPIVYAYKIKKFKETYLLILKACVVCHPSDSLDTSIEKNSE
How it was run: (§2)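 HeLa membranes (90 μg) carrying hA3AR were incubated with [3H]NECA (30 nM) at 25 °C for 180 min, with six concentrations from 0.1 nM to 1 μM. Nonspecific binding was defined with 100 μM R-PIA. Filters were washed six times and counted by scintillation.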

[2] = target: T3, Adenosine receptor A2b (Homo sapiens) (UniProt P29275); experiment: Displacement of [3H]DPCPX from human adenosine A2B receptor expressed in HEK293 cells at 0.1 uM by liquid scintillation counting
T3 sequence (whole entry): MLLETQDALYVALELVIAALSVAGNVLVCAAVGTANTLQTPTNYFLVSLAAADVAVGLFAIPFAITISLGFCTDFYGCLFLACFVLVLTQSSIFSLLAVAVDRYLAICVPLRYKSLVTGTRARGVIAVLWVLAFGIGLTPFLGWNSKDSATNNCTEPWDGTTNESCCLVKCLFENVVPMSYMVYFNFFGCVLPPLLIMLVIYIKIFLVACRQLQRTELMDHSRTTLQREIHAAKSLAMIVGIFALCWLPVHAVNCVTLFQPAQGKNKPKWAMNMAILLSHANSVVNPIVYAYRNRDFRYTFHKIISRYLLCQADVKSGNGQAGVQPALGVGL
How it was run: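 HEK-293 membranes (18 μg) were incubated with [3H]DPCPX (35 nM) at 25 °C for 30 min, with six concentrations from 0.1 nM to 1 μM. Nonspecific binding was defined with 400 μM NECA. Filters were washed six times with ice-cold buffer and counted by scintillation. Ki (Cheng–Prusoff) is mean ± SEM, n=3; % displacement at 0.1 μM is n=2.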

Adenosine receptor A2a [3] = target: T4, Adenosine receptor A2a (Homo sapiens, UniProt P29274); experiment: Displacement of [3H][…] from human adenosine A2A receptor expressed in human HeLa cells by liquid scintillation counting
How it was run: (§3)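 Nonspecific binding was defined with 50 μM NECA. Filters were washed four times with ice-cold buffer, then counted by scintillation. Ki (Cheng–Prusoff) is mean ± SEM, n=3; % displacement at 0.1 μM is n=2.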

Adenosine receptor A1 = target: T5, Adenosine receptor A1 (Homo sapiens, UniProt P30542); experiment: Displacement of [3H]DPCPX from human adenosine A1 receptor expressed in CHO cells by liquid scintillation counting; how it was run: as §1
T5 sequence (P30542 whole entry): T1 sequence (whole entry)

Adenosine receptor A2a [4] = target: T4, Adenosine receptor A2a; experiment: Displacement of [3H][…] from human adenosine A2A receptor expressed in human HeLa cells at 0.1 uM by liquid scintillation counting; how it was run: as §3
[5] = target: T6, Adenosine receptor A3 (Homo sapiens) (UniProt P0DMS8); experiment: Displacement of [3H]NECA from human adenosine A3 receptor expressed in human HeLa cells at 0.1 uM by liquid scintillation counting
T6 sequence (whole entry): T2 sequence (P0DMS8 whole entry)
How it was run: as §2, with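 “scintillation. Ki (Cheng–Prusoff) is mean ± SEM, n=3; % displacement at 0.1 μM is n=2.” for “scintillation.”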

T4 sequence (P29274 whole entry): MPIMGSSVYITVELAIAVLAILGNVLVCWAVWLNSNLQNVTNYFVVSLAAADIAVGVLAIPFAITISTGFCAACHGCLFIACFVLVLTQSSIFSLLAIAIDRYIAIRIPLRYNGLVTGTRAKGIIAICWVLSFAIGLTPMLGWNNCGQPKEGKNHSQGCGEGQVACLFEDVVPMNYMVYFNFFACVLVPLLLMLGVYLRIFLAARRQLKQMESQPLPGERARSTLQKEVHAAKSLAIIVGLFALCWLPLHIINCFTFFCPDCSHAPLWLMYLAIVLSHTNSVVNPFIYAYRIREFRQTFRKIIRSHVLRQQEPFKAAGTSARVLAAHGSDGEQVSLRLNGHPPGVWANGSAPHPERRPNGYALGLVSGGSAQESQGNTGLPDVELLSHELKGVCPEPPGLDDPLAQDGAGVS

Row | inhibition [1] [%] | Ki (Adenosine receptor A3) [nM] | inhibition [2] [%] | Ki (Adenosine receptor A2a [3]) [nM] | Ki (Adenosine receptor A1) [nM] | inhibition (Adenosine receptor A2a [4]) [%] | inhibition [5] [%] | SMILES
1 | 15 | 16.7 | 1 | 1330 | – | – | – | CC(=O)Nc1cc(-c2ccc(F)cc2)nc(-c2ccc(F)cc2)n1
2 | – | 751 | 1 | – | 678 | 8 | – | CCCC(=O)Nc1nc(-c2ccc3c(c2)OCO3)cc(-c2ccc3c(c2)OCO3)n1
3 | 2 | – | 9 | – | – | 24 | 15 | CCCC(=O)Nc1nc(-c2ccc(OC)cc2)cc(-c2ccc(OC)cc2)n1
4 | 2 | – | 1 | – | – | 2 | 8 | CC(=O)Nc1nc(-c2ccc(F)cc2)cc(-c2ccc(F)cc2)n1
5 | 14 | – | 1 | – | – | 3 | 22 | CCC(=O)Nc1nc(-c2ccc(F)cc2)cc(-c2ccc(F)cc2)n1
6 | 7 | – | 14 | – | – | 8 | 2 | CC(=O)Nc1nc(-c2ccc(C(C)=O)cc2)cc(-c2ccc(C(C)=O)cc2)n1
7 | 13 | – | 1 | – | – | 11 | 18 | CCCC(=O)Nc1nc(-c2ccccc2OC)cc(-c2ccccc2OC)n1
8 | 17 | – | 15 | – | – | 23 | 1 | CCCC(=O)Nc1nc(-c2ccco2)cc(-c2ccco2)n1
9 | 17 | – | 6 | – | – | 11 | 13 | CC(=O)Nc1nc(-c2ccccc2)cc(-c2ccccc2)n1
10 | 2 | – | 9 | – | – | 12 | 2 | CCC(=O)Nc1nc(-c2ccc(C(F)(F)F)cc2)cc(-c2ccc(C(F)(F)F)cc2)n1
11 | 21 | – | 2 | – | – | 13 | 22 | CCC(=O)Nc1nc(-c2ccccc2OC)cc(-c2ccccc2OC)n1
12 | 3 | – | 1 | – | – | 2 | 12 | CCCC(=O)Nc1cc(-c2ccc(SC)cc2)nc(-c2ccc(SC)cc2)n1
13 | – | 23.2 | 7 | – | 113 | 22 | – | CCC(=O)Nc1cc(-c2ccccc2OC)nc(-c2ccccc2OC)n1
14 | – | 110 | 3 | – | 41.3 | 14 | – | CCCC(=O)Nc1cc(-c2ccccc2OC)nc(-c2ccccc2OC)n1
15 | 1 | – | 2 | – | – | 1 | 14 | CSc1ccc(-c2cc(-c3ccc(SC)cc3)nc(NC(C)=O)n2)cc1
16 | 1 | – | 1 | – | – | 7 | 20 | COc1ccc(-c2cc(-c3ccc(OC)cc3)nc(NC(C)=O)n2)cc1
17 | – | 131 | 10 | – | 3760 | 2 | – | CCCC(=O)Nc1nc(-c2ccc(C)cc2)cc(-c2ccc(C)cc2)n1
18 | – | 18.3 | 2 | – | 36.9 | 1 | – | CCC(=O)Nc1cc(-c2ccc(C)cc2)nc(-c2ccc(C)cc2)n1
19 | 11 | – | 0 | – | – | 17 | 21 | CCCC(=O)Nc1nc(-c2ccoc2)cc(-c2ccoc2)n1
20 | 7 | – | 2 | – | – | 14 | 22 | CCCC(=O)Nc1nc(-c2ccc(C(C)=O)cc2)cc(-c2ccc(C(C)=O)cc2)n1
21 | 1 | – | 1 | – | – | 12 | 17 | CCC(=O)Nc1nc(-c2ccc(C(C)=O)cc2)cc(-c2ccc(C(C)=O)cc2)n1
22 | 1 | – | 1 | – | – | 2 | 9 | COc1ccc(-c2cc(-c3ccc(OC)cc3OC)nc(NC(C)=O)n2)c(OC)c1
23 | 18 | – | 2 | – | – | 5 | 27 | CCCC(=O)Nc1nc(-c2ccc(F)cc2)cc(-c2ccc(F)cc2)n1
24 | 3 | – | 6 | – | – | 1 | 12 | CCCC(=O)Nc1cc(-c2ccc(C(F)(F)F)cc2)nc(-c2ccc(C(F)(F)F)cc2)n1

The next lines start with the compound.

Row | SMILES | inhibition [1] [%] | Ki (Adenosine receptor A3) [nM] | inhibition [2] [%] | Ki (Adenosine receptor A2a [3]) [nM] | Ki (Adenosine receptor A1) [nM] | inhibition (Adenosine receptor A2a [4]) [%] | inhibition [5] [%]
25 | CC(=O)Nc1cc(-c2ccsc2)nc(-c2ccsc2)n1 | 13 | 20.2 | 16 | 39.8 | – | – | –
26 | CCCC(=O)Nc1cc(-c2ccsc2)nc(-c2ccsc2)n1 | – | – | 21 | – | 65.1 | 23 | 11
27 | CC(=O)Nc1cc(-c2ccccc2)nc(-c2ccccc2)n1 | – | 12.1 | 19 | 255 | 31.2 | – | –
28 | CCC(=O)Nc1nc(-c2ccoc2)cc(-c2ccoc2)n1 | 3 | – | 11 | – | – | 2 | 16
29 | CC(=O)Nc1nc(-c2ccoc2)cc(-c2ccoc2)n1 | 1 | – | 1 | – | – | 1 | 1
30 | CC(=O)Nc1cc(-c2ccccc2F)nc(-c2ccccc2F)n1 | 17 | 18.1 | 21 | 73.8 | – | – | –
31 | CC(=O)Nc1cc(-c2cccs2)nc(-c2cccs2)n1 | 19 | 8 | 23 | 24.6 | – | – | –
32 | CC(=O)Nc1nc(-c2ccco2)cc(-c2ccco2)n1 | 1 | – | 11 | – | – | 19 | 9
33 | CCCC(=O)Nc1cc(-c2cccs2)nc(-c2cccs2)n1 | – | 23 | 8 | 153 | 33.3 | – | –
34 | CCC(=O)Nc1nc(-c2ccc3c(c2)OCO3)cc(-c2ccc3c(c2)OCO3)n1 | – | 127 | 1 | – | 535 | 16 | –
35 | CC(=O)Nc1nc(/C=C/c2ccccc2)cc(/C=C/c2ccccc2)n1 | 1 | – | 1 | – | – | 15 | 4
36 | CCCC(=O)Nc1cc(-c2ccc3c(c2)OCO3)nc(-c2ccc3c(c2)OCO3)n1 | – | 59 | 16 | – | 9.7 | 22 | –
37 | CC(=O)Nc1nc(-c2ccsc2)cc(-c2ccsc2)n1 | 2 | – | 1 | – | – | 2 | 1
38 | CCCC(=O)Nc1nc(/C=C/c2ccccc2)cc(/C=C/c2ccccc2)n1 | 1 | – | 2 | – | – | 3 | 12
39 | CCC(=O)Nc1cc(-c2ccc(C(F)(F)F)cc2)nc(-c2ccc(C(F)(F)F)cc2)n1 | 3 | – | 8 | – | – | 17 | 12
40 | CC(=O)Nc1nc(-c2ccccc2F)cc(-c2ccccc2F)n1 | 8 | – | 10 | – | – | 12 | 15
